Most compounds without a hit are left out; they make up all but 4.5% or so of the library.
NF-kB neuron act – activators of NF-kB expression in neurons, primary screen, cell-based, HTS; human neuronal cells, NF-kB reporter expression; stronger effect = higher value; fold change at 12.5 µM; 190,000 compounds, 1.6% hits; in the data active means fold change above about 3.3
APP 5'UTR act – activators of APP 5'UTR luciferase reporter, primary screen, SH-SY5Y cells. SH-SY5Y APP 5'UTR luciferase reporter, luminescence; zero percent = DMSO vehicle wells. activation, % at 2 µM. 190,000 compounds, 1% hits. AID 1276, 2008;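 active means activation above a set limit, based on mean plus 3 SD of controls, cut at about 140% in these data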
MDM2 E3 inh – MDM2-luciferase reporter signal enhancers, primary screen, MDM2 E3 ligase inhibitor project, cell-based, luminescence, 1536-well; cell-based MDM2 ubiquitination luciferase reporter, 2 h; 0 = plate control, 100 = twice control, blank-subtracted; signal enhancement, % at 5 µM; 210,000 compounds, 0.11% hits; AID 1230, 2008;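 active means signal enhancement of 30% or more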;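 further: luminescence tracks abundance of the self-degrading MDM2-luciferase fusion protein; higher signal means inhibition of MDM2 E3 ligase activity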
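Assay system: stable mammalian line carrying autodegrading MDM2–luciferase fusion reporter; amount: 2000 cells seeded into each well; buffer or medium: DMEM; benchmarks: plate control and blank wells; signal: luciferase luminescence; timing: 2 h compound exposure at 37 °C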
AHR activator – AHR activators, primary screen, cell-based, luminescence, luciferase reporter, human; Aryl hydrocarbon receptor (Homo sapiens), P35869; AHR-responsive luciferase reporter cells; activation, % at 5 µM; 320,000 compounds, 2.5% hits; in the data active means activation above about 47%;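 further: 0% = vehicle wells and 100% = reference agonist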
Target sequence (P35869 whole entry, looked up): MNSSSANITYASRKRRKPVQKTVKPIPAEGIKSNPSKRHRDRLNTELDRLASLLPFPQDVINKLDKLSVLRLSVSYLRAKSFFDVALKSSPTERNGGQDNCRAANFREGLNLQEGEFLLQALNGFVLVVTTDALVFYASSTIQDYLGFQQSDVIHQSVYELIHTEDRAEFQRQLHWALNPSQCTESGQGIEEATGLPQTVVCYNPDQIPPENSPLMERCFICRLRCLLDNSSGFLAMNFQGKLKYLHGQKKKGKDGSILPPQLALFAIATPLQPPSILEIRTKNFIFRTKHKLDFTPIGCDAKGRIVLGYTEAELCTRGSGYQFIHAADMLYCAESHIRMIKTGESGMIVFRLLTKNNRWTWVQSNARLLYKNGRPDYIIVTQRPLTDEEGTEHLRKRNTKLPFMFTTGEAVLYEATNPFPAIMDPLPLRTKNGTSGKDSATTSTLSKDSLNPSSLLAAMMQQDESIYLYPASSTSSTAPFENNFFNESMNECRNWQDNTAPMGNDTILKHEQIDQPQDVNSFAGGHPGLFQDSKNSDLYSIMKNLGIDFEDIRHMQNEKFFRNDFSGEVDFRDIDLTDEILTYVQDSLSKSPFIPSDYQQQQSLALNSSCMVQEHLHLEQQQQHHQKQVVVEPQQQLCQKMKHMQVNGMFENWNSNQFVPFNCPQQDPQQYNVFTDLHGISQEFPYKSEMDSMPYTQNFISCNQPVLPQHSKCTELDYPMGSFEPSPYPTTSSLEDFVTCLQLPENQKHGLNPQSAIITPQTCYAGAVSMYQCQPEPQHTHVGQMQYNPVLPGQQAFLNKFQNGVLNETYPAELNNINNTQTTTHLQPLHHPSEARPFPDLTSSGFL
PERK inh – block of dimerizer-induced PERK translation repression, primary screen, PERK inhibitor project, CHO PERK-DD cells, SEAP luminescence, HTS; inhibition, % at 5.6 µM; Eukaryotic translation initiation factor 2-alpha kinase 3 (Homo sapiens), Q9NZJ5; 220,000 compounds, 0.17% hits; AID 1416, 2008; CHO PERK-DD fusion, SEAP luminescence translation reporter;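 active means inhibition above the mean inhibition of all tested compounds plus 3 SD, set separately per screening campaign, cut at about 2.9% in these data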;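 further: PERK kinase domain activated by AP20187 dimerizer at 100 nM; 0% = DMSO with dimerizer and 100% = rapamycin at 8.4 µM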
STAT1 act – STAT1 signaling activators, primary screen, cell-based, HTS, luciferase reporter. NIH 3T3 STAT1-luciferase reporter, IFN-gamma, luminescence; 100% = IFN-gamma alone, no compound. activation (% of control), % at 5.5 µM. 200,000 compounds, 2.6% hits. AID 932, 2007;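 active means activation above the screen-wide mean activation plus 3 SD, cut at about 130% in these data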;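 further: raw ratio to IFN-gamma control signal so 100% means no change and 0% no light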
Numbers without * were called inactive; . = not tested or not shown.

SMILES | NF-kB neuron act | APP 5'UTR act | MDM2 E3 inh | AHR activator | PERK inh | STAT1 act
CCOc1ccc2c(c1)c(N=Nc1cccc(C(=O)O)c1)c(O)n2C | 1.83 | 12.7 | -16.5 | 7.6 | 0.4 | 112.6
C/C(=N\O)c1noc(C)c1C(=O)Nc1nccs1 | . | . | . | 50.1* | . | .
CC(=O)Nc1ccc2nc(NC(=O)CN3CCOCC3)sc2c1 | . | . | . | 13.1 | . | .
CC(C)(C)C1COc2ccccc2N1C(=O)c1cccc(Cl)c1 (stereo unspecified) | . | . | . | 2.0 | . | .
O=C(Nc1ccc2ccccc2c1)c1cnccn1 | 6.53* | 156.6* | -29.8 | 29.8 | 0.8 | 112.3
c1ccc2c(Nc3ccc(N4CCOCC4)cc3)nc(N3CCOCC3)nc2c1 | . | . | . | 71.7* | . | .
Cc1ccc(S(=O)(=O)N2CCN(C(=O)C3CCN(C(=O)c4ccc(F)cc4)CC3)CC2)c(C)c1 | . | . | . | -2.7 | . | .
FC(F)Oc1ccccc1/C=N/n1cnc2ccccc21 | 1.81 | 38.5 | -12.2 | 49.1* | -0.1 | 134.1*
O=c1[nH]c2cc3c(cc2cc1CN(Cc1nnnn1CC1CCCO1)C1CCCCC1)OCO3 (stereo unspecified) | 1.4 | 6.0 | -14.1 | 55.9* | 1.0 | 97.1
O=C(NCCCn1ccnc1)c1c(F)cccc1F | . | . | . | 3.6 | . | .
COc1ccccc1N1CCN(/N=C/C=C\c2ccco2)CC1 | 3.96* | 72.6 | -1.5 | -1.7 | 0.3 | 136.9*
CC(/C=N/NC(=O)c1ccccc1C)=C\c1ccccc1 | . | . | . | -0.5 | . | .
Cc1ccc(NC2CCCN(C(=O)CCc3scnc3C)C2)cc1C (stereo unspecified) | . | . | . | 50.2* | . | .
CC12COC3(C(=O)Nc4ccc5ccccc5c4)CC1CCC32C (stereo unspecified) | 1.01 | 49.4 | 3.5 | 28.8 | -0.4 | 143.5*
CCOc1cccc2cc(C(N)=O)c(=N)oc12 | . | . | -9.0 | . | 0.6 | .
Clc1ccc(-c2cn3nc4c(nc3n2)CCCC4)cc1 | 2.12 | 190.9* | -4.4 | 12.0 | 0.4 | 113.1
Cc1cccc(S(=O)(=O)N2CCC(CO)(Cc3ccccc3)CC2)c1 | 1.09 | -4.7 | -9.7 | 5.0 | -0.4 | 97.7
c1ccc(-c2noc(-c3ccccc3-c3ccccc3)n2)cc1 | 1.41 | -13.9 | -17.9 | 61.8* | 1.6 | 95.7
CN1C(=O)CC(N2CCN(c3ccccc3)CC2)C1=O (stereo unspecified) | . | -4.6 | . | 1.4 | 0.4 | 99.6
CC(C)(C)n1ncc2c(=O)n(CC(=O)Nc3ccc(Cl)cc3)cnc21 | 1.13 | -6.5 | -12.1 | -0.8 | -0.8 | 96.2
CCc1ccc(N(CC)C(=O)c2cn(C)c(=O)c3ccccc23)cc1 | . | . | . | 3.2 | . | .
CCCCC(SCC(=O)Nc1ccccc1)C(=O)O (stereo unspecified) | 1.25 | 1.4 | -3.9 | -2.1 | 1.6 | 104.6
COc1ccc2nc(NC(=O)c3ccc(-c4cccc([N+](=O)[O-])c4)o3)sc2c1 | 0.94 | 19.7 | -15.8 | 7.7 | 0.4 | 94.8
CCc1nc(NCc2ccccn2)c2oc3ccccc3c2n1 | 0.52 | . | 2.1 | -2.4 | . | .
COc1cccc2sc(Nc3nnc(-c4ccc(F)cc4)o3)nc12 | 0.99 | 10.1 | 1.6 | 65.6* | -1.4 | 104.0
SMILES | NF-kB neuron act | APP 5'UTR act | MDM2 E3 inh | AHR activator | PERK inh | STAT1 act
CCOc1ccc(S(=O)(=O)N(C)c2ccc(OCC(=O)Nc3nccs3)cc2)cc1 | 1.07 | 9.6 | -5.6 | 6.4 | 0.7 | 96.3
CSc1nc(Sc2ccccc2)c2ccccc2n1 | 1.2 | -3.3 | -10.8 | -1.2 | 0.5 | 97.7
CN(C)/C=N/S(=O)(=O)c1cccn1-c1ncc(C(F)(F)F)cc1Cl | 1.05 | 6.4 | -11.9 | 2.1 | 1.1 | 107.2
Oc1c(N=Nc2ccccn2)ccc2ccccc12 | 3.56* | -82.2 | -50.1 | 67.8* | 0.3 | 106.0
O=C/C(=C\Nc1ccc(Br)cc1)c1nc2ccccc2o1 | 0.96 | 14.2 | -8.4 | 49.0* | 0.3 | 98.9
Cc1ccc(C(=O)NCc2nc3ccccc3[nH]2)o1 | . | . | . | 2.8 | . | .
Cc1cc(=O)oc2cc(OC(=O)C3CCN(C(=O)c4ccc(F)cc4)CC3)ccc12 | . | . | . | -2.1 | . | .
